We go through 1 molecule from ChEMBL document CHEMBL4699441, “Identification and Preclinical Evaluation of the Bicyclic Pyrimidine γ-Secretase Modulator BMS-932481” (ACS Med Chem Lett, 2019).

Molecules are shown by their SMILES. Converted amounts (≈) assume the structure as drawn. The source made the active and inactive calls. No cut-off for these calls is given here.

Data set [1] in a line: Inhibition of amyloid beta (1 to 42) secretion in human H4 cells overexpressing APP incubated for overnight by HTRF analysis. The format is functional, cell-based. In general terms: Time-resolved FRET reads energy transfer from a long-lived donor to a nearby acceptor.
For data set [2], the target named is Voltage-gated inwardly rectifying potassium channel KCNH2 (Homo sapiens, UniProt Q12809). The data set is described as follows: Inhibition of human ERG by patch clamp method. (In patch-clamp work, channel activity is measured electrically.)
Data set [3] addresses Gamma-secretase (Homo sapiens) (UniProt Q96BI3+Q9NZ42+Q8WW43+P49768+Q92542+P49810). The data set is described as follows: Modulation of gamma-secretase in human H4 cells overexpressing APP incubated assessed as increase in amyloid beta (1 to 38) secretion for 24 hrs by MALDI-TOF mass spectrometric analysis. In kind it is cell-based. To be noted: filed as modulator. The method, boiled down: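 H4-APPsw cells treated with compound; secreted Aβ species quantified by mass spectrometry; total Aβ1-x checked by ELISA up to 10 μM.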

Data set [4] in a line: Fraction unbound in human plasma measured after 24 hrs by LC-MS/MS analysis. The format is ADME, cell-free.
A short description of data set [5]: Inhibition of amyloid beta (x to 42) secretion in human H4 cells overexpressing APP incubated for overnight by HTRF analysis. In kind it is functional, cell-based.
Data set [6] in a line: Fraction unbound in Beagle dog plasma measured after 24 hrs by LC-MS/MS analysis. In kind it is ADME, cell-free, Canis lupus familiaris.
For data set [7], the target named is T1, Cytochrome P450 2B6 (Homo sapiens, UniProt P20813).
T1 sequence (P20813 whole entry): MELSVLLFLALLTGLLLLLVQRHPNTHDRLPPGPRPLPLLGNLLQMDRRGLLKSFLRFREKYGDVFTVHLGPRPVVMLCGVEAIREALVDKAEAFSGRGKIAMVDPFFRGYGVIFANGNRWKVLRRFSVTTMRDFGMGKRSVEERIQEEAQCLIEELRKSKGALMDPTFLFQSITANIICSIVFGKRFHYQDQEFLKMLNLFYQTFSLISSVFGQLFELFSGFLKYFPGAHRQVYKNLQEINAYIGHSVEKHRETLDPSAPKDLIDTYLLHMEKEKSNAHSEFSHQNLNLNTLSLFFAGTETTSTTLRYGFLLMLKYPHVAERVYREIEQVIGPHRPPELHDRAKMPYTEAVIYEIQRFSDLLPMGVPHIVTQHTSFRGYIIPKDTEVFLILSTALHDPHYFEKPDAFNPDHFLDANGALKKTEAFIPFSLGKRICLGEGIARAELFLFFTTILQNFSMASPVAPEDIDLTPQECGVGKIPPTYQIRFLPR
Briefly: Inhibition of CYP2B6 in human liver microsomes. In kind it is ADME.

For data set [8], the target named is T2, Cytochrome P450 2C8 (Homo sapiens, UniProt P10632).
T2 sequence (P10632 whole entry): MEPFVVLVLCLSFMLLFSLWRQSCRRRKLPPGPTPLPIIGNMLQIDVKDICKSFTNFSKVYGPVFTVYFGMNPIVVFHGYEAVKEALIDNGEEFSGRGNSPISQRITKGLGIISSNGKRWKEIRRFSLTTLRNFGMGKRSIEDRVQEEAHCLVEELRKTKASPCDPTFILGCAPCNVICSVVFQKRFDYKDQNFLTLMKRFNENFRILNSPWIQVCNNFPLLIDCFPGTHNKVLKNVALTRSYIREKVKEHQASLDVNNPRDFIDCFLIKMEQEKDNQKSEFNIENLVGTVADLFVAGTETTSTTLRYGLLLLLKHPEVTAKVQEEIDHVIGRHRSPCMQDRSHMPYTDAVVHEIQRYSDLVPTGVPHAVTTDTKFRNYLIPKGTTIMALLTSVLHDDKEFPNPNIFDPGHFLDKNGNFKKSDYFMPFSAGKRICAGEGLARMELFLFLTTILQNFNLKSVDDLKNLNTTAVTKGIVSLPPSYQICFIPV
The data set is described as follows: Inhibition of CYP2C8 in human liver microsomes. In kind it is ADME.

The target in data set [9] is Cytochrome P450 2C19 (Homo sapiens, UniProt P33261). Briefly: Inhibition of CYP2C19 in human liver microsomes. The format is ADME. In general terms: Liver microsomes are vesicles of endoplasmic reticulum, rich in cytochrome P450 enzymes.
The target in data set [10] is Cytochrome P450 3A4 (Homo sapiens, UniProt P08684). The data set is described as follows: Time dependent inhibition of CYP3A4 in human liver microsomes assessed as inhibition constant. In kind it is ADME.
A short description of data set [11]: Aqueous solubility of the compound at pH 6.5. In kind it is physicochemical. The conditions noted are these: buffer.
Data set [12] is described as follows: Volume of steady state distribution in Sprague-Dawley rat at 2 mg/kg, iv measured up to 24 hrs by LC-MS/MS analysis. The format is ADME, organism-based. The conditions noted are these: in vivo. The method in brief:
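Sprague–Dawley rats; 2 mg/kg given as 5 min iv infusion in 9:1 PEG:EtOH; n = 5; volume of distribution at steady state.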

The nature of data set [13]: Volume of steady state distribution in cynomolgus monkey at 1 mg/kg, iv measured up to 24 hrs by LC-MS/MS analysis. In kind it is ADME, organism-based, Macaca fascicularis. To be noted: in vivo. The method in brief: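 Male Beagle dog or male cynomolgus monkey; 1 mg/kg as 5 min iv infusion in 9:1 PEG:EtOH; n = 3; volume of distribution at steady state.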
A short description of data set [14]: Oral bioavailability in cynomolgus monkey at 1 mg/kg dosed as nano suspension measured up to 24 hrs by LC-MS/MS analysis. The format is ADME, organism-based, Macaca fascicularis. The conditions noted are these: in vivo. The method in brief:
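Oral dosing as a nanosuspension in Sprague–Dawley rat, male Beagle dog and male cynomolgus monkey; dogs pretreated with pentagastrin.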

Data set [15] can be described thus: Half life in Beagle dog at 1 mg/kg, iv measured up to 24 hrs by LC-MS/MS analysis. In kind it is ADME, organism-based, Canis lupus familiaris. The conditions noted are these: in vivo. The method, boiled down: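 Male Beagle dogs and male cynomolgus monkeys, 1 mg/kg by 5 min iv infusion in 9:1 PEG:EtOH, n=3.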
Data set [16] is described as follows: Induction of CYP3A4 mRNA expression in human hepatocytes at 1 uM relative to control. The format is ADME, cell-based, Hepatocyte.
Data set [17] in a line: Cardiotoxicity in unconscious telemeterized rabbit assessed as change in QTcf time at 3 mg/kg. To be noted: in vivo. The format is toxicity, organism-based, Oryctolagus cuniculus.
Data set [18] can be described thus: Cardiotoxicity in unconscious telemeterized rabbit assessed as increase in QTcf time at 10 mg/kg. In kind it is toxicity, organism-based, Oryctolagus cuniculus. To be noted: in vivo.
Data set [19] in a line: Hemodynamic activity in unconscious telemeterized rabbit assessed as increase in blood pressure at >= 10 mg/kg. The format is ADME, organism-based, Oryctolagus cuniculus. The conditions noted are these: in vivo.
Data set [20] in a line: Toxicity in rat assessed as change in gamma-secretase modulator function at 100 mg/kg, po administered for 2 week. The format is organism-based. The conditions noted are these: in vivo, 336 h, time 2 weeks.
The nature of data set [21]: Cmax in Beagle dog at 300 mg/kg, po measured up to 24 hrs by LC-MS/MS analysis. In kind it is ADME, organism-based, Canis lupus familiaris. Set-up: route oral, dose 300 mg/kg, time >=24. To be noted: in vivo. The method in brief: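 Dogs given an acute single oral dose of 300 mg/kg; plasma Cmax and AUC measured alongside bilirubin and other clinical pathology assessments.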

Data set [22] is described as follows: Toxicity in Beagle dog assessed as NOAEL administered for 1 month. Set-up: species or system Canis lupus familiaris. The conditions noted are these: in vivo, 730 h, time 1 months.
A short description of data set [23]: Plasma exposure (AUC) in rat at 3 mg/kg measured after 24 hrs.
A short description of data set [24]: Plasma exposure (AUC) in rat at 10 mg/kg measured after 24 hrs.

Sequence of Cytochrome P450 3A4 (P08684 whole entry): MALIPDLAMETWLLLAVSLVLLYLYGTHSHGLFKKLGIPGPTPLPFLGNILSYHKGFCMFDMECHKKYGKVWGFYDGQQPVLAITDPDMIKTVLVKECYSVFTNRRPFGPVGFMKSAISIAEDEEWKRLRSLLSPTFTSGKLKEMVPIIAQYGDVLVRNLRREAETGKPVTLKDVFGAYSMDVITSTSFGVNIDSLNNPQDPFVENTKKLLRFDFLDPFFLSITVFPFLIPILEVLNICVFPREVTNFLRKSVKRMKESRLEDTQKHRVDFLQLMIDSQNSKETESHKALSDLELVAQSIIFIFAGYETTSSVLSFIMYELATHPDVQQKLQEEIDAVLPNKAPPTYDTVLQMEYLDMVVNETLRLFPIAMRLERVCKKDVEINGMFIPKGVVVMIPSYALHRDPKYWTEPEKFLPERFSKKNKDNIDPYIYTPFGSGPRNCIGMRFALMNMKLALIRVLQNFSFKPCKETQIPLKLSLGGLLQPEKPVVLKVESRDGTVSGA
Sequence of Voltage-gated inwardly rectifying potassium channel KCNH2 (Q12809 whole entry): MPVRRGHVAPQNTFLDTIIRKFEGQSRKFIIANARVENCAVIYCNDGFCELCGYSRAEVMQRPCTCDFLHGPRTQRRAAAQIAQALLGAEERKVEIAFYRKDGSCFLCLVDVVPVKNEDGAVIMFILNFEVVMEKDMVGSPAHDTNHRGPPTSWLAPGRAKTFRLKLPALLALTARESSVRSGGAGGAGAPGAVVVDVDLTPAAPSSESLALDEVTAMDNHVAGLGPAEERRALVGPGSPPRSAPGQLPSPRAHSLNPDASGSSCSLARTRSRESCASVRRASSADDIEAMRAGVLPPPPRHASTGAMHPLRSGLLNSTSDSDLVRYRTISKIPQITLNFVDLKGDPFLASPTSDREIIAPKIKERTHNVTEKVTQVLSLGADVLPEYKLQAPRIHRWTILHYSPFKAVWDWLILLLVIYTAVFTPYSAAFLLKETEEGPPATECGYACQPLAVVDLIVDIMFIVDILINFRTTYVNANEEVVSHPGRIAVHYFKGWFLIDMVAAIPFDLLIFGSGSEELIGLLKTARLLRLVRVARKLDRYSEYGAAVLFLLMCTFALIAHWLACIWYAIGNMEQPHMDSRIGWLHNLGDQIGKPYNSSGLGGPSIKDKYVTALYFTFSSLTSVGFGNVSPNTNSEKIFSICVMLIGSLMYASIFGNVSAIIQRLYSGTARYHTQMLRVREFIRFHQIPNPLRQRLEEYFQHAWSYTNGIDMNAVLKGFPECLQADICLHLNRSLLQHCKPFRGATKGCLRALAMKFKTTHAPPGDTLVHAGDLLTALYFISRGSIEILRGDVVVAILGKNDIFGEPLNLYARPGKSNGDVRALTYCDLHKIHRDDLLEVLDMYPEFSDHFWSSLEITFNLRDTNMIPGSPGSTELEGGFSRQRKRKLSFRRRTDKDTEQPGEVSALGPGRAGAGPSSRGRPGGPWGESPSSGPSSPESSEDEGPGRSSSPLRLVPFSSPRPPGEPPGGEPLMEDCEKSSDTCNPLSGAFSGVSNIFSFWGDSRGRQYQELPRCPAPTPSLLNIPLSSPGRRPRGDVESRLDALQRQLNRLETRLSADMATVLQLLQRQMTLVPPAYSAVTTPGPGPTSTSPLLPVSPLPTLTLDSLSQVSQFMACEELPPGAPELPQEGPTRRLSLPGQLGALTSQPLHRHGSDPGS
Sequence of Cytochrome P450 2C19 (P33261 whole entry): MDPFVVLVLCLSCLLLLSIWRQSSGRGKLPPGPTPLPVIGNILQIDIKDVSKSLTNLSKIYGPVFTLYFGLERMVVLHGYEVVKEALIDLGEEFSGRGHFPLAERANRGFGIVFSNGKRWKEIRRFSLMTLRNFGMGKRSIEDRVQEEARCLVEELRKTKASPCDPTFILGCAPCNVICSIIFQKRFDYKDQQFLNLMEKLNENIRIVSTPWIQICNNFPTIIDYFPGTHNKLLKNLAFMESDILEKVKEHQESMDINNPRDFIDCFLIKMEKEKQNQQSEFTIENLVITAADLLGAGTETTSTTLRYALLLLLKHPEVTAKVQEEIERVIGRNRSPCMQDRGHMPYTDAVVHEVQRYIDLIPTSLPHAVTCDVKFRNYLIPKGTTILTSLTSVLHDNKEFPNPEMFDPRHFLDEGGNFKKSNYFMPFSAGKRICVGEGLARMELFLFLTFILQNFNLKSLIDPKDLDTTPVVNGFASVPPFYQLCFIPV

In the case of `CNc1nc(Nc2ccc(-n3cnc(C)n3)c(OC)c2)nc2c1CC[C@H]2c1ccc(F)cc1`, the IC50 (usually the midpoint of a concentration-inhibition curve) in data set [1] was 0.0066 µM; in data set [2], 1.2 µM; in [5] it was 0.0055 µM; in [7], more than 40 µM; in data set [8], 4.5 µM; in data set [9], 8.3 µM. In data set [3], the inhibition result was “Active”. Further, the Fu in data set [4] worked out at 0.6%; in data set [6], 0.8%. The Ki in data set [10] came out at 83 µM. Besides, the solubility (usually the concentration that dissolves in the medium under given conditions) in [11] stood at 0.1 µg/mL (≈ 0.224 µM). Besides, the Vdss (as a rule, the apparent volume that relates the amount in the body to the concentration in plasma or blood) in data set [12] amounted to 2.3 L/kg; in data set [13], 5.4 L/kg. The molecule also yielded a F in [14] of 45%. The same molecule gave a t1/2 in [15] of 8.7 h. The Activity in data set [16] is given as 16%; in [17], “Non-Toxic”; in data set [19], “Non-Toxic”; in data set [20], “Non-Toxic”. The Time in data set [18] amounted to 3 ms. Further, the Cmax (as a rule, the peak of the concentration-time curve) in data set [21] amounted to 14 µM. The NOAEL (usually the highest tested level that showed no adverse finding) in data set [22] was determined as 150 mg/kg. Besides, the exposure (AUC) (as a rule, the area under the concentration-time curve, a measure of exposure) at 24 h in data set [23] was determined as 9.7 µM·h; in data set [24], 32 µM·h.
